Common to all, as to format: functional, cell-based
The test system of assay [1] is RAW264.7. The assay is described as follows: Inhibition of NF-kappaB activation in LPS-stimulated RAW264.7 cells after 24 hrs. The note with it: Mus musculus, RAW264.7, 24 h. In short, it runs like this:
(§1)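 RAW264.7 cells transfected with a reporter plasmid carrying eight kappaB elements driving secreted alkaline phosphatase, seeded 5 × 10^4 cells/well. After 3 h at 37 °C, cells were given compound (0.1–10 µM) plus LPS 1 µg/mL for 24 h. SEAP activity was read at 405 nm with p-nitrophenyl phosphate substrate in diethanolamine/MgCl2/L-homoarginine buffer. IC50 is relative to vehicle control, mean ± SD of three experiments.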

In assay [2] the test system is RAW264.7. Put plainly: Inhibition of NO production in LPS-stimulated RAW264.7 cells after 24 hrs. The conditions noted are these: Mus musculus, RAW264.7, 24 h. In short, it runs like this:
(§2)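 RAW264.7 cells (1 × 10^5/well) were stimulated with LPS 1 µg/mL for 24 h with or without compound (0.1, 0.3, 1, 3, 10 µM). Nitrite in the culture supernatant was measured with Griess reagent. The remaining cells were checked for viability by MTT. IC50 is relative to vehicle control, mean ± SD of three separate experiments.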

Assay [3] relates to RAW264.7. Put plainly: Inhibition of NO production in LPS-stimulated RAW264.7 cells at 10 uM after 24 hrs. The conditions noted are these: Mus musculus. In short, it runs like this: as §2
Assay [4] concerns RAW264.7. Put plainly: Inhibition of NF-kappaB activation in LPS-stimulated RAW264.7 cells at 10 uM after 24 hrs. The note with it: Mus musculus. In short, it runs like this: as §1

The source made the active and inactive calls. No cut-off for these calls is given here.

The compound `C=C1C(=O)O[C@@H]2C3O[C@]3(C)CC/C=C(\C)CC[C@@H]12` (stereo not given in full) showed an IC50 in the assay on RAW264.7 [1] of 1150 nM. In other words, the single-digit micromolar range.
For the compound `C=C1C(=O)[C@@]23CC[C@@H]4[C@](C)(CO)[C@@H](OC(C)=O)CC[C@@]4(C)[C@@H]2[C@@H](O)C[C@@H]1C3` [EXCISUSIN A], the IC50 in the assay with RAW264.7 [1] was found to be 900 nM; in the assay with RAW264.7 [2] it was 670 nM.
Regarding `C=C1C(=O)[C@@]23CC[C@@H]4C(C)(C)[C@@H](OC(C)=O)C[C@H](O)[C@@]4(C)[C@@H]2[C@@H](O)C[C@@H]1C3` [EXCISUSIN B], the IC50 in the assay on RAW264.7 [1] was 260 nM; in the assay with RAW264.7 [2], 560 nM.
Turning to `C=C1[C@@H]2C[C@H](O)[C@H]3[C@]4(C)CC[C@@H](O)[C@@](C)(COC(C)=O)[C@H]4CC[C@]3(C2)[C@@H]1O` [EXCISUSIN C], the IC50 in the assay with RAW264.7 [1] and in the assay with RAW264.7 [2] was above 10000 nM in each case. Also, the outcome in the assay on RAW264.7 [3] and in the assay on RAW264.7 [4] was inactive.
Turning to `C=C1C(=O)[C@]23C[C@H]1C[C@H](OC(C)=O)[C@H]2[C@@]1(C)[C@H]([C@@H](O)C3)C(C)(C)[C@@H](O)C[C@@H]1O` [EXCISUSIN D], the figures for the IC50 in the assay with RAW264.7 [1] and with RAW264.7 [2] were 3210 nM and 2890 nM, respectively.
In the same order, the values of `C=C1C(=O)[C@@]23CC[C@H]4[C@@](C)(CCC(=O)[C@@]4(C)COC(C)=O)[C@@H]2[C@@H](O)C[C@@H]1C3` [EXCISUSIN E] are 1020 nM and 1360 nM.
Regarding `C=C1C(=O)[C@]23C[C@H]1C[C@H](O)[C@H]2[C@]1(C)CC[C@H](OC(C)=O)C(C)(C)[C@H]1[C@@H](O)C3` [INFLEXANIN A], the IC50 worked out at 400 nM in the assay on RAW264.7 [1] and 630 nM in the assay on RAW264.7 [2].
In the case of `C=C1C(=O)[C@]23C[C@H]1C[C@H](O)[C@H]2[C@@]1(C)[C@H]([C@@H](O)C3)C(C)(C)[C@@H](OC(C)=O)C[C@@H]1O` [INFLEXANIN B], the values for the IC50 in the assay on RAW264.7 [1] and with RAW264.7 [2] were 1820 nM and 2520 nM, respectively.
`C=C1[C@@H]2C[C@H](OC(C)=O)[C@@H]3[C@](C2)(C[C@H](O)[C@@H]2C(C)(C)[C@@H](OC(C)=O)C[C@H](O)[C@]23C)[C@@H]1O` [INFLEXARABDONIN A]: the IC50 in the assay on RAW264.7 [1] and with RAW264.7 [2] was above 10000 nM each time. In addition, the result with RAW264.7 [3] and with RAW264.7 [4] was inactive.
Consider `C=C1C(=O)[C@@]23CC[C@@H]4C(C)(C)[C@@H](OC(C)=O)C[C@H](O)[C@@]4(C)[C@@H]2[C@@H](OC(C)=O)C[C@@H]1C3` [INFLEXARABDONIN G], for which the IC50 with RAW264.7 [1] turned out to be 240 nM; in the assay on RAW264.7 [2], 480 nM.
For `C=C1C(=O)[C@]23C[C@H]1C[C@H](O)[C@H]2[C@]1(C)CCC(=O)C(C)(C)[C@H]1[C@@H](O)C3` [INFLEXARABDONIN I] the same measures were 1150 nM and 1240 nM.
In the same order, the values of `C=C1C(=O)[C@]23C[C@H]1C[C@H](OC(C)=O)[C@H]2[C@@]1(C)[C@H]([C@@H](O)C3)C(C)(C)[C@@H](OC(C)=O)C[C@@H]1O` [INFLEXINOL] are 440 nM and 940 nM.
For `C=C1C(=O)[C@@]23CC(=O)[C@@H]4C(C)(C)[C@@H](OC(C)=O)C[C@H](O)[C@@]4(C)[C@@H]2[C@@H](OC(C)=O)C[C@@H]1C3` [INFLEXIN] the same measures were 230 nM and 690 nM.
In the case of `N=C(N)NN` [PIMAGEDINE], the IC50 in the assay on RAW264.7 [2] was determined as 32200 nM.
